Experimental findings from ChEMBL document CHEMBL1134286, “Novel erythromycin derivatives with aryl groups tethered to the C-6 position are potent protein synthesis inhibitors and active against multidrug-resistant respiratory pathogens” (J Med Chem, 2001) are described below.

What all share (type): functional
Assay [1] can be described thus: Minimum inhibitory concentration against Haemophilus influenzae DILL Amp-R. The procedure, abridged:
(§1)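 MICs were determined by agar dilution following National Committee for Clinical Laboratory Standards recommendations. Values are in µg/mL.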

Assay [2] concerns Streptococcus pneumoniae. Put plainly: Minimum inhibitory concentration against Streptococcus pneumoniae 5649 efflux. The procedure, abridged: as §1
The test system of assay [3] is Staphylococcus aureus. The assay can be described thus: Minimum inhibitory concentration against Staphylococcus aureus ATCC 6538PEry-S. The conditions noted are these: ATCC 6538P. Summed up: as §1
Assay [4] deals with Staphylococcus aureus. The assay can be described thus: Minimum inhibitory concentration against Staphylococcus aureus A 5278 MLSB-c. Summed up: as §1
Assay [5] in a line: Minimum inhibitory concentration against Streptococcus pyogenes 930MLSB. The procedure, abridged:
as §1

The test system of assay [6] is Streptococcus pneumoniae. Put plainly: Minimum inhibitory concentration against Streptococcus pneumoniae ATCC 6303 Ery-S. Summed up:
as §1

The nature of assay [7]: Minimum inhibitory concentration against Streptococcus pyogenes PIU2548 efflux. Summed up: as §1
The subject of assay [8] is Staphylococcus aureus. The assay can be described thus: Minimum inhibitory concentration against Staphylococcus aureus A 5177 MLSB-i. Summed up: as §1
Assay [9] in a line: Minimum inhibitory concentration against Streptococcus pneumoniae 5737 MLSB. The procedure, abridged: as §1
Assay [10] in a line: Minimum inhibitory concentration against Streptococcus pyogenes EES 61 Ery-S. Summed up:
as §1

Converted amounts (≈) assume the structure as drawn.

With `CC[C@H]1OC(=O)[C@H](C)C(=O)[C@H](C)[C@@H](O[C@@H]2O[C@H](C)C[C@H](N(C)C)[C@H]2O)[C@](C)(OC/C=C/c2ccc3ncccc3c2)C[C@@H](C)C(=O)[C@H](C)[C@H]2NC(=O)O[C@@]21C`, the MIC in [1] was 1 µg/mL (≈ 1.31 µM); against Streptococcus pneumoniae [2] it was 0.25 µg/mL (≈ 0.326 µM); with Staphylococcus aureus [3], 0.05 µg/mL (≈ 0.0653 µM); against Staphylococcus aureus [4], more than 100 µg/mL; in assay [5], 1 µg/mL (≈ 1.31 µM); in the assay on Streptococcus pneumoniae [6] it was 0.004 µg/mL (≈ 0.00522 µM). Also, the MIC was 0.25 µg/mL (≈ 0.326 µM) in assay [7], 0.05 µg/mL (≈ 0.0653 µM) in the assay on Staphylococcus aureus [8], 1 µg/mL (≈ 1.31 µM) in assay [9] and 0.004 µg/mL (≈ 0.00522 µM) in assay [10].

As for `CC[C@H]1OC(=O)[C@H](C)C(=O)[C@H](C)[C@@H](O[C@@H]2O[C@H](C)C[C@H](N(C)C)[C@H]2O)[C@](C)(OC/C=C/c2ccc(Cl)cc2)C[C@@H](C)C(=O)[C@H](C)[C@@H](O)[C@]1(C)O`, the MIC in [1] was 64 µg/mL (≈ 88.4 µM); against Streptococcus pneumoniae [2], 2 µg/mL (≈ 2.76 µM); with Staphylococcus aureus [3], 1.56 µg/mL (≈ 2.15 µM); in the assay on Staphylococcus aureus [4], more than 100 µg/mL; in assay [5] it was 32 µg/mL (≈ 44.2 µM); with Streptococcus pneumoniae [6], 1 µg/mL (≈ 1.38 µM). The MIC is 2 µg/mL (≈ 2.76 µM) in [7], 1.56 µg/mL (≈ 2.15 µM) against Staphylococcus aureus [8], 32 µg/mL (≈ 44.2 µM) in assay [9] and 0.5 µg/mL (≈ 0.69 µM) in [10].

Consider `CC[C@H]1OC(=O)[C@H](C)C(=O)[C@H](C)[C@@H](O[C@@H]2O[C@H](C)C[C@H](N(C)C)[C@H]2O)[C@](C)(OC/C=C/c2ccc3ccccc3n2)C[C@@H](C)C(=O)[C@H](C)[C@H]2NC(=O)O[C@@]21C`, for which the MIC in assay [1] is 8 µg/mL (≈ 10.4 µM); against Streptococcus pneumoniae [2], 1 µg/mL (≈ 1.31 µM); against Staphylococcus aureus [3] it was 0.39 µg/mL (≈ 0.509 µM); in the assay on Staphylococcus aureus [4], more than 100 µg/mL; in assay [5], 16 µg/mL (≈ 20.9 µM); with Streptococcus pneumoniae [6] it was 0.125 µg/mL (≈ 0.163 µM). The MIC in [7] was 1 µg/mL (≈ 1.31 µM); in the assay on Staphylococcus aureus [8] it was 0.39 µg/mL (≈ 0.509 µM); in assay [9], 64 µg/mL (≈ 83.6 µM); in [10] it was 0.125 µg/mL (≈ 0.163 µM).

Regarding `CC[C@H]1OC(=O)[C@H](C)C(=O)[C@H](C)[C@@H](O[C@@H]2O[C@H](C)C[C@H](N(C)C)[C@H]2O)[C@](C)(OC/C=C/c2cccc3ccccc23)C[C@@H](C)C(=O)[C@H](C)[C@H]2NC(=O)O[C@@]21C`, the MIC in assay [1] turned out to be 4 µg/mL (≈ 5.23 µM); against Streptococcus pneumoniae [2] it was 0.25 µg/mL (≈ 0.327 µM); against Staphylococcus aureus [3] it was 0.1 µg/mL (≈ 0.131 µM); in the assay on Staphylococcus aureus [4], 50 µg/mL (≈ 65.4 µM); in assay [5], 16 µg/mL (≈ 20.9 µM); with Streptococcus pneumoniae [6] it was 0.015 µg/mL (≈ 0.0196 µM). In addition, the MIC turned out to be 0.25 µg/mL (≈ 0.327 µM) in [7], 0.1 µg/mL (≈ 0.131 µM) against Staphylococcus aureus [8], 8 µg/mL (≈ 10.5 µM) in assay [9] and 0.015 µg/mL (≈ 0.0196 µM) in [10].

Regarding `CC[C@H]1OC(=O)[C@H](C)C(=O)[C@H](C)[C@@H](O[C@@H]2O[C@H](C)C[C@H](N(C)C)[C@H]2O)[C@](C)(OC/C=C/c2ccccc2)C[C@@H](C)C(=O)[C@H](C)[C@@H](O)[C@]1(C)O`, the MIC in assay [1] was 128 µg/mL (≈ 186 µM); against Streptococcus pneumoniae [2] it was 2 µg/mL (≈ 2.9 µM); against Staphylococcus aureus [3], 1.56 µg/mL (≈ 2.26 µM); in the assay with Staphylococcus aureus [4], more than 100 µg/mL; in assay [5] it was 64 µg/mL (≈ 92.8 µM); against Streptococcus pneumoniae [6], 1 µg/mL (≈ 1.45 µM). In addition, the MIC in [7] was 2 µg/mL (≈ 2.9 µM); in the assay on Staphylococcus aureus [8], 1.56 µg/mL (≈ 2.26 µM); in assay [9], 64 µg/mL (≈ 92.8 µM); in assay [10], 0.25 µg/mL (≈ 0.362 µM).

With `CC[C@H]1OC(=O)[C@H](C)C(=O)[C@H](C)[C@@H](O[C@@H]2O[C@H](C)C[C@H](N(C)C)[C@H]2O)[C@](C)(OC/C=C/c2cnc3ncccc3c2)C[C@@H](C)C(=O)[C@H](C)[C@H]2NC(=O)O[C@@]21C`, the MIC was 2 µg/mL (≈ 2.61 µM) in assay [1]; 2 µg/mL (≈ 2.61 µM) in the assay on Streptococcus pneumoniae [2]; 0.05 µg/mL (≈ 0.0652 µM) in the assay on Staphylococcus aureus [3]; more than 100 µg/mL with Staphylococcus aureus [4]; 0.5 µg/mL (≈ 0.652 µM) in assay [5]; 0.03 µg/mL (≈ 0.0391 µM) against Streptococcus pneumoniae [6]. In addition, the MIC in assay [7] turned out to be 2 µg/mL (≈ 2.61 µM); in the assay with Staphylococcus aureus [8] it was 0.05 µg/mL (≈ 0.0652 µM); in [9], 0.5 µg/mL (≈ 0.652 µM); in [10], 0.03 µg/mL (≈ 0.0391 µM).
